Source: ChEMBL document CHEMBL1287666, “Synthesis and in vitro antifungal activities of new 3-substituted benzopyrone derivatives” (2010)
Converted amounts (≈) assume the structure as drawn.

What was measured:
Format in all cases: functional
[1] = tested on: Candida albicans; test: Antifungal activity against Candida albicans by serial dilution method
How it was run: (§1)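 Broth serial dilution in 96-well microplates against a panel of five human pathogenic fungi. Activity is reported as the minimal inhibitory concentration (MIC), and fluconazole served as the positive control.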

[2] = tested on: Cryptococcus neoformans; test: Antifungal activity against Cryptococcus neoformans by serial dilution method; how it was run: as §1
[3] = tested on: Candida parapsilosis; test: Antifungal activity against Candida parapsilosis clinical isolate by serial dilution method; conditions: Lodderomyces parapsilosis; how it was run: as §1
[4] = tested on: Trichophyton rubrum; test: Antifungal activity against Trichophyton rubrum clinical isolate by serial dilution method; how it was run: as §1
[5] = tested on: Nannizzia gypsea; test: Antifungal activity against Microsporum gypseum clinical isolate by serial dilution method; how it was run: as §1
[6] = tested on: Trichophyton rubrum; test: Antifungal activity against Trichophyton rubrum

| Structure (SMILES) | MIC [1] | MIC [2] | MIC [3] | MIC [4] | MIC [5] | MIC80 [6] |
| --- | --- | --- | --- | --- | --- | --- |
| OC(Cn1cncn1)(Cn1cncn1)c1ccc(F)cc1F [FLUCONAZOLE] | 0.25 mg/L (≈ 0.816 µM) | 1 mg/L (≈ 3.27 µM) | 32 mg/L (≈ 104 µM) | 0.25 mg/L (≈ 0.816 µM) | 0.5 mg/L (≈ 1.63 µM) | – |
| COc1ccc2c(=O)c(C#CCOC(=O)CCCCC(C)C)coc2c1 | > 100 mg/L | 50 mg/L (≈ 140 µM) | 25 mg/L (≈ 70.1 µM) | 12.5 mg/L (≈ 35.1 µM) | 12.5 mg/L (≈ 35.1 µM) | – |
| CCC(=O)OCC#Cc1coc2cc(OC)ccc2c1=O | 25 mg/L (≈ 87.3 µM) | 25 mg/L (≈ 87.3 µM) | 25 mg/L (≈ 87.3 µM) | 6.25 mg/L (≈ 21.8 µM) | 12.5 mg/L (≈ 43.7 µM) | – |
| CCCCC(=O)OCC#Cc1coc2cc(OC)ccc2c1=O | 25 mg/L (≈ 79.5 µM) | 25 mg/L (≈ 79.5 µM) | 25 mg/L (≈ 79.5 µM) | 1.5 mg/L (≈ 4.77 µM) | 25 mg/L (≈ 79.5 µM) | 1.5 mg/L (≈ 4.77 µM) |
| CCCCCCC(=O)OCC#Cc1coc2cc(OC)ccc2c1=O | > 100 mg/L | > 100 mg/L | > 100 mg/L | > 100 mg/L | > 100 mg/L | – |
| COc1ccc2c(=O)c(C#CCOC(=O)C3CCCCC3)coc2c1 | > 100 mg/L | > 100 mg/L | > 100 mg/L | > 100 mg/L | > 100 mg/L | – |
| CCCCCC(=O)OCC#Cc1coc2cc(OC)ccc2c1=O | > 100 mg/L | > 100 mg/L | 50 mg/L (≈ 152 µM) | 25 mg/L (≈ 76.1 µM) | 12.5 mg/L (≈ 38.1 µM) | – |
| COc1ccc2c(=O)c(C#CCOC(=O)C3C(C)(C)C3(C)C)coc2c1 | > 100 mg/L | > 100 mg/L | > 100 mg/L | > 100 mg/L | 12.5 mg/L (≈ 35.3 µM) | – |
| COc1ccc2c(=O)c(C#CCOC(=O)Cc3ccc(Cl)cc3)coc2c1 | > 100 mg/L | > 100 mg/L | > 100 mg/L | > 100 mg/L | > 100 mg/L | – |
| COc1ccc2c(=O)c(C#CCOC(C)=O)coc2c1 | > 100 mg/L | > 100 mg/L | > 100 mg/L | > 100 mg/L | 25 mg/L (≈ 91.8 µM) | – |
| COc1ccc2c(=O)c(C#CCOC(=O)CC(C)C)coc2c1 | > 100 mg/L | 50 mg/L (≈ 159 µM) | 50 mg/L (≈ 159 µM) | 6.25 mg/L (≈ 19.9 µM) | 25 mg/L (≈ 79.5 µM) | – |
| CCCCCCCC(=O)OCC#Cc1coc2cc(OC)ccc2c1=O | > 100 mg/L | > 100 mg/L | > 100 mg/L | > 100 mg/L | > 100 mg/L | – |
| COc1ccc2c(=O)c(C#CCOC(=O)Cc3ccccc3)coc2c1 | > 100 mg/L | > 100 mg/L | > 100 mg/L | > 100 mg/L | > 100 mg/L | – |
| CCCC(=O)OCC#Cc1coc2cc(OC)ccc2c1=O | 12.5 mg/L (≈ 41.6 µM) | 50 mg/L (≈ 166 µM) | 50 mg/L (≈ 166 µM) | 12.5 mg/L (≈ 41.6 µM) | 25 mg/L (≈ 83.2 µM) | – |
| COc1ccc2c(=O)c(C#CCO)coc2c1 | > 100 mg/L | > 100 mg/L | > 100 mg/L | > 100 mg/L | > 100 mg/L | – |
| COc1ccc2c(=O)c(C#CCOC(=O)c3cc([N+](=O)[O-])cc([N+](=O)[O-])c3)coc2c1 | > 100 mg/L | > 100 mg/L | > 100 mg/L | 50 mg/L (≈ 118 µM) | 50 mg/L (≈ 118 µM) | – |
| COc1ccc2c(=O)c(C#CCOC(=O)c3ccc([N+](=O)[O-])cc3)coc2c1 | > 100 mg/L | > 100 mg/L | > 100 mg/L | > 100 mg/L | > 100 mg/L | – |
| COc1ccc2c(=O)c(C#CCOC(=O)C(C)C)coc2c1 | 50 mg/L (≈ 166 µM) | 50 mg/L (≈ 166 µM) | 12.5 mg/L (≈ 41.6 µM) | 3.12 mg/L (≈ 10.4 µM) | 25 mg/L (≈ 83.2 µM) | – |
| COc1ccc2c(=O)c(C#CCOC(=O)Cc3ccccc3Cl)coc2c1 | > 100 mg/L | > 100 mg/L | > 100 mg/L | 50 mg/L (≈ 131 µM) | 50 mg/L (≈ 131 µM) | – |
| COc1ccc2c(=O)c(C#CCOC(=O)c3ccccc3)coc2c1 | > 100 mg/L | > 100 mg/L | > 100 mg/L | > 100 mg/L | > 100 mg/L | – |
